Screening data (PubChem BioAssay)
Compounds with a hit are over-represented: about 3% of the library has one in this group of screens.
S1P1 ag pot – S1P1 (human) agonism or agonism potentiation; P21453; S1P1 CRE-bla cells, forskolin, beta-lactamase FRET, potentiator mode; S1P1 agonist co-added at EC20, 2 nM; 100% = saturating reference agonist, 0% = basal; AID 449; actives 0.57% (n = 56,000); activation, % at 9.5 µM;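 active = activation above a cutoff set at the mean activation of all tested compounds plus 3 SD, cut at about 54% in these data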;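 note: forskolin at 4 µM as EC80 and the EC20 agonist is SEW2871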
5-HT1A blocker – 5-HT1a (human) receptor antagonism. P08908. CHO 5-HT1a Ga15 NFAT-bla reporter, antagonist mode. inhibition, % at 10 µM. actives 0.68% (n = 62,000). AID 612;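 active = inhibition above the mean of all tested compounds plus 3 SD, cut at about 43% in these data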;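 note: receptor stimulated by 5-CT agonist at 100 nM near EC80; beta-lactamase reporter measured by ratiometric fluorescence of a cleavable substrate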
Target sequence (P08908 whole entry, looked up): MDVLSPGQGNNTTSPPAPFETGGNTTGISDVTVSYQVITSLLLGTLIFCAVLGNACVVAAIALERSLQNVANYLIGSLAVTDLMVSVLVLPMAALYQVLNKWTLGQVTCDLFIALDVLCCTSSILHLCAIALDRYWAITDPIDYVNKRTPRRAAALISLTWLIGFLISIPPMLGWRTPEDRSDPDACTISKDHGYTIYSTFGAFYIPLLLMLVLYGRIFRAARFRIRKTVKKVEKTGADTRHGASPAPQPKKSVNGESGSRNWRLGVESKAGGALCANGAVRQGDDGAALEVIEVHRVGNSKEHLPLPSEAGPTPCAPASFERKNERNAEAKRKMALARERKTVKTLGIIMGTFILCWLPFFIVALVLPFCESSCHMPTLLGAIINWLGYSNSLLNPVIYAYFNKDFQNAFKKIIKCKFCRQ
HTR1E agonist – agonists of human 5-HT1E serotonin receptor. P28566. CHO 5-HT1E Ga15 NFAT-bla reporter, FRET; 0% DMSO wells, 100% control agonist wells. activation, % at 6 µM. actives 0.69% (n = 65,000). AID 574;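 active = activation above a set limit, the screen-wide mean activation plus 3 SD, cut at about 8.5% in these data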
5HT1E antag – 5-HT1E (human) receptor antagonism; CHO 5-HT1E Ga15 NFAT-bla reporter, FRET, antagonist; inhibition, % at 6 µM; actives 0.99% (n = 65,000); AID 571;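 active = inhibition above a set limit, the mean inhibition across every tested compound plus 3 SD, cut at about 29% in these data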;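 note: signal is the 460 over 535 nm emission ratio of beta-lactamase substrate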
HTR1A agonist – agonists of human 5-HT1a serotonin receptor. P08908. CHO 5-HT1a Ga15 NFAT-bla reporter, FRET ratio; 0% basal, 100% maximal reference agonist. activation, % at 10 µM. actives 0.56% (n = 65,000). AID 567;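 active = activation above the screen-wide mean activation plus 3 SD, cut at about 19% in these data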
S1P3 agonist – agonists of human S1P3 receptor. Q99500. S1P3 NFAT-BLA reporter cells, agonism, FRET ratio; relative to 1 µM S1P, basal subtracted. activation, % at 4.5 µM. actives 0.1% (n = 60,000). AID 373;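 active = activation above the screen-wide mean plus 3 SD, cut at about 4.5% in these data, passing the limit was not always enough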
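Benchmarks: high control 1 µM S1P / System: stable CHO line with human S1P3, Gα16, NFAT-BLA reporter / Dosing: single compound concentration, 4.5 µM final / Timing: 4 h compound at 37 °C, 2 h substrate at RT / Measured by: FRET β-lactamase substrate fluorescence, excitation 405 nm, 460/535 nm emission ratio, background-subtracted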
Large screens that a line does not name were inactive.

COC(=O)Cc1c(C)c2c(O)cc(C)cc2oc1=O	HTR1A agonist 134
CC(OC(=O)c1ccc2ccccc2n1)C(=O)Nc1ccc(N2CCOCC2)cc1 (configuration not stated)	none
Cc1cc2c(cc(C(=O)OCC(=O)NCc3cccs3)n2C(C)C)o1	5HT1E antag 38.0
Cc1cc(C#N)c(C)n1-c1cc(C(F)(F)F)ccc1N1CCOCC1	5-HT1A blocker 42.8
CC[C@@H](C)[C@H](NC(=O)OC(C)(C)C)c1nnc(S(=O)(=O)Cc2cc(C)ccc2C)o1	5-HT1A blocker 57, 5HT1E antag 35
O=C(NCc1cccnc1)c1cccc2c1C(=O)N(C1CCCCC1)C2	none
CC1CCCCC1NC(=O)CN1CCC(O)(c2ccc(F)cc2)CC1 (configuration not stated)	none
CCOC(=O)/C=C1\NC(C)(C)Cc2cc(OC)c(O)cc21	none
O=C(O)C1CSCN1S(=O)(=O)c1cccc2nsnc12 (configuration not stated)	HTR1E agonist 9.7 (no result: 5-HT1A blocker)
CCOc1cc(C(=O)CSc2nnc(CNc3ccc(Cl)cc3)o2)ccc1NC(=O)CC	5HT1E antag 58.0
COc1ccc(C(=O)CSc2nnc(CNC(=O)c3ccc(OC)cc3)n2C)cc1	none
On1onc2c3cc(-c4ccccc4)nc3ccc21	5-HT1A blocker 50, 5HT1E antag 33 (no result: S1P1 ag pot)
COc1cccc(OCCn2c(C)c(/C=N/n3cnnc3)c3ccccc32)c1	5HT1E antag 43
COc1ccc(-n2ncc3c(N(C)C4CCCCC4)ncnc32)cc1	HTR1A agonist 30.7
Cc1cc(C)nc(NCC(O)COc2ccccc2C)n1 (configuration not stated)	none
CCOc1ccc(C2=Nn3c(nnc3-c3cccnc3)SC2)cc1	none (no result: 5-HT1A blocker)
CC(C)(C)OC(=O)N[C@@H](Cc1ccccc1)c1nnc(S(=O)(=O)Cc2cccc(F)c2)o1	S1P1 ag pot 70, 5-HT1A blocker 67, 5HT1E antag 46
Fc1ccccc1/C=N/n1cnnc1	none (no result: 5-HT1A blocker)
COc1cc2c(cc1OC)CN(C(=O)Cc1ccc(OC)c(S(=O)(=O)N3CCOCC3)c1)CC2	HTR1E agonist 25
CCOc1ccccc1N1CCN(Cc2ccc(OC)c(OC)c2)CC1	5-HT1A blocker 57.2, HTR1E agonist 20.1
COc1cc(OC)c(OC)cc1CN1CCN(c2ccccc2OC)CC1	5-HT1A blocker 46.3, HTR1E agonist 23.4 (no result: S1P1 ag pot)
Cc1cnc(C(=O)Nc2cccc(-c3nnc4n3CCCCC4)c2)cn1	none
C=CCn1c(O)c(C2=c3ccccc3=NC2=O)sc1=Nc1ccc(O)cc1	5-HT1A blocker 55.0
CS(=O)(=O)c1ncc(Cl)c(C(=O)Nc2ccc(N3CCOCC3)cc2)n1	5-HT1A blocker 80.7, 5HT1E antag 82.2
CC(C)(C)NCC(O)COc1ccccc1C(C)(C)C (configuration not stated)	5-HT1A blocker 80
COc1ccc(CN2CCN(c3cccc(C)c3C)CC2)cc1OC	HTR1E agonist 24.0, HTR1A agonist 28.7 (no result: S1P1 ag pot)
COc1ccc(-n2nnnc2S(=O)(=O)CC(=O)N2CCCCC2)cc1	5-HT1A blocker 92, 5HT1E antag 69
CCNc1nc(N)c(C(=O)c2ccc(Cl)s2)s1	5-HT1A blocker 55.8
CCS(=O)(=O)N1CCC(C(=O)N2CCc3ccccc3C2)CC1	none
COc1ccc(-c2cc(N)n(S(=O)(=O)c3c(F)c(F)c(F)c(F)c3F)n2)cc1OC	5-HT1A blocker 46.1, 5HT1E antag 32.9
c1ccc2c(c1)[nH]c1c(N3CCC4(CC3)OCCO4)ncnc12	none (no result: 5-HT1A blocker)
CCN(CC)S(=O)(=O)c1ccc(Nc2cc(C)nc3ncnn23)cc1	none
Brc1ccc(C2=Nn3c(nnc3-c3cccnc3)SC2)s1	none
CCCCCC(=O)N1CC2(CC)CN(C(=O)CCCCC)CC(CC)(C1)C2=O	none (no result: 5-HT1A blocker)
COC(=O)N1CC(=O)N(OC)C1c1ccc(Cl)cc1Cl (configuration not stated)	none
